Data set [1] concerns Human alphaherpesvirus 1. Description: Efficacy was evaluated against Systemic HSV-1 infection in mice at a daily dose of 3.1 mg/kg administered subcutaneously; Tested mice 10. The class given is ADME, organism-based. Details: dose 3.1 mg/kg, route subcutaneous. Particulars: mouse, in vivo, sc. The essentials:
(§1)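 ICR/Ha mice (10–20 g, mixed sex) were infected intraperitoneally with 50–100 LD50 of HSV-1 Schooler. Subcutaneous dosing of 0.1 mL twice daily for 4 days started immediately after infection. Groups were of about 10 mice. Survival was recorded daily for 15 days and reported as survivors/total and mean survival time (95% CI). Transformed survival times were compared with placebo-treated infected mice (p < 0.05).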

Data set [2] relates to Human alphaherpesvirus 1. Description: Efficacy was evaluated against Oraficial HSV-1 infection in mice with lesions administered topically at a dose 1 mg/kg per day; Tested mice 10. In kind it is ADME, organism-based. The following applies: mouse, in vivo. Put shortly: (§2)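 Mice were infected orofacially with HSV-1 strain S. Each treatment was 10 μL of compound at the stated percent concentration in a hydroalcoholic vehicle. Application began 3 h after infection and was repeated at 3-h intervals: three treatments on day 1 and four on each of the next 2 days. Lesion incidence and average lesion score were read on day 7 (95% CI). Significance was judged against placebo (p < 0.05).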

Data set [3] relates to Human alphaherpesvirus 1. Description: Efficacy was evaluated against Oraficial HSV-1 infection in mice with lesions administered orally at a dose 50 mg/kg per day. In kind it is ADME, organism-based. On the set-up: route oral. The following applies: mouse, in vivo, po. The essentials: (§3)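 HSV-1 strain S inoculated in the orofacial area of mice as previously described. Half-daily doses given by gavage 8 h apart, starting 3 h after infection, for 7 days. On day 7 after infection, mice with lesions per group and average lesion score were recorded (95% confidence interval). Significance was judged against placebo-treated infected mice (p < 0.05).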

The test system of data set [4] is Human alphaherpesvirus 1. Description: Efficacy was evaluated against Oraficial HSV-1 infection in mice with lesions administered orally at a dose 0.8 mg/kg per day. The class given is ADME, organism-based. On the set-up: route oral. The following applies: mouse, in vivo, po. Put shortly: as §3
The test system of data set [5] is Human alphaherpesvirus 1. Description: Evaluated for DNA polymerase inhibition activity against herpes simplex virus-1 (HSV-1). In kind it is functional. Put shortly:
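Step II mixture supplied the phosphorylated test material. Step I: compound with HSV-1 thymidine kinase, 4 h, 37 °C. Step II: then HSV-1-infected HeLa crude extract plus GMP kinase, overnight, 30 °C. A 20 μL sample went to a 1 h, 37 °C DNA polymerase assay at pH 8 with activated salmon sperm DNA, 0.05 mM each dNTP ([³H]dTTP) and infected HeLa extract. (NH₄)₂SO₄ 0.1 M was present for the viral enzyme and omitted for the cellular polymerases. Read-out: TCA-precipitable radioactivity.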

Data set [6] concerns Human alphaherpesvirus 1. Description: Efficacy was evaluated against Oraficial HSV-1 infection in mice with lesions administered topically at a dose 0.25 mg/kg per day; Tested mice 10. In kind it is ADME, organism-based. Particulars: mouse, in vivo. The essentials:
as §2

Data set [7] has as its system Human alphaherpesvirus 1. Description: Efficacy was evaluated against Systemic HSV-1 infection in mice at a daily dose of 3.1 mg/kg administered subcutaneously. The class given is ADME, organism-based. Details: dose 3.1 mg/kg, route subcutaneous. The following applies: mouse, in vivo, sc. The essentials: as §1
Data set [8] relates to Human alphaherpesvirus 1. Description: Efficacy was evaluated against Oraficial HSV-1 infection in mice with lesions administered topically at a dose 0.06 mg/kg per day. In kind it is ADME, organism-based. Particulars: mouse, in vivo. Put shortly:
as §2

For data set [9], the system named is DNA polymerase (Homo sapiens). Description: Evaluated for DNA polymerase inhibition activity against HeLa cells.
For data set [10], the system named is Human alphaherpesvirus 1. Description: Efficacy was evaluated against Oraficial HSV-1 infection in mice with lesions administered topically at a dose 0.02 mg/kg per day; Tested mice 10. In kind it is ADME, organism-based. Particulars: mouse, in vivo. Put shortly:
as §2

The subject of data set [11] is Human alphaherpesvirus 1. Description: Efficacy was evaluated against Systemic HSV-1 infection in mice at a daily dose of 12.5 mg/kg administered subcutaneously; Tested mice 10. The class given is organism-based. The following applies: mouse, in vivo, sc. Details: dose 12.5 mg/kg, route subcutaneous. Put shortly:
as §1

In data set [12] the test system is Human alphaherpesvirus 1. Description: Efficacy was evaluated against Systemic HSV-1 infection in mice at a daily dose of 3.1 mg/kg administered orally. The class given is ADME, organism-based. Details: dose 3.1 mg/kg. Particulars: mouse, in vivo, po. The essentials:
(§4)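 Mixed-sex ICR/Ha mice (10–20 g) were infected intraperitoneally with 50–100 LD50 of HSV-1 Schooler. Oral dosing of 0.1 mL twice daily for 7 days began immediately after infection. Groups were of about 10 mice. Deaths were recorded daily for 15 days, giving survivors/total and mean survival time with 95% CI. Significance was judged against placebo-treated infected mice using transformed survival times.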

In data set [13] the test system is Human alphaherpesvirus 1. Description: Efficacy was evaluated against Oraficial HSV-1 infection in mice with lesions administered topically at a dose 0.06 mg/kg per day; Tested mice 10. The following applies: mouse, in vivo. In kind it is ADME, organism-based. Put shortly:
as §2

Data set [14] relates to Human alphaherpesvirus 1. Description: Efficacy was evaluated against Systemic HSV-1 infection in mice at a daily dose of 50 mg/kg administered orally. In kind it is ADME, organism-based. Details: dose 50 mg/kg. The following applies: mouse, in vivo, po. The essentials:
as §4

In data set [15] the test system is Human alphaherpesvirus 1. Description: In vitro anti viral activity tested against HSV-1(Schooler) virus on Rabbit kidney cell cultures; 0.5-1.5. The following applies: Human alphaherpesvirus 1, kidney; read-out: ED50 (the source's name). In kind it is functional. The essentials:
(§5)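 Confluent primary rabbit kidney monolayers were preincubated with serial drug dilutions in EMEM with 2% fetal calf serum and neomycin. They were then challenged with about 10 TCID50 of HSV-1 Schooler or HSV-2 Curtis and incubated at 37 °C. Cytopathology was scored on day 5. ED50 is the concentration preventing cytopathology in half of the infected cultures.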

Data set [16] has as its system Human alphaherpesvirus 1. Description: Efficacy was evaluated against Systemic HSV-1 infection in mice at a daily dose of 12.5 mg/kg administered subcutaneously. The class given is ADME, organism-based. Details: dose 12.5 mg/kg, route subcutaneous. Particulars: mouse, in vivo, sc. Put shortly:
as §1

The test system of data set [17] is Human alphaherpesvirus 1. Description: Efficacy was evaluated against Oraficial HSV-1 infection in mice with lesions administered orally at a dose 50 mg/kg per day; Tested mice 10. The class given is organism-based. On the set-up: route oral. The following applies: mouse, in vivo, po. Put shortly: as §3
Data set [18] has as its system Human alphaherpesvirus 1. Description: Efficacy was evaluated against Systemic HSV-1 infection in mice at a daily dose of 50 mg/kg administered orally; Tested mice 10. The class given is organism-based. The following applies: mouse, in vivo, po. Details: dose 50 mg/kg. The essentials:
as §4

Data set [19] has as its system Human alphaherpesvirus 1. Description: Efficacy was evaluated against Systemic HSV-1 infection in mice at a daily dose of 3.1 mg/kg administered orally; Tested mice 10. The class given is organism-based. Details: dose 3.1 mg/kg. The following applies: mouse, in vivo, po. The essentials: as §4
The subject of data set [20] is Human alphaherpesvirus 1. Description: Efficacy was evaluated against Systemic HSV-1 infection in mice at a daily dose of 12.5 mg/kg administered orally. The class given is ADME, organism-based. Details: dose 12.5 mg/kg. The following applies: mouse, in vivo, po. The essentials: as §4
Data set [21] deals with Human alphaherpesvirus 1. Description: Efficacy was evaluated against Oraficial HSV-1 infection in mice with lesions administered orally at a dose 12.5 mg/kg per day. The class given is ADME, organism-based. On the set-up: route oral. Particulars: mouse, in vivo, po. Put shortly: as §3
Data set [22] deals with Human alphaherpesvirus 1. Description: Efficacy was evaluated against Systemic HSV-1 infection in mice at a daily dose of 0.8 mg/kg administered subcutaneously. In kind it is ADME, organism-based. Details: dose 0.8 mg/kg, route subcutaneous. The following applies: mouse, in vivo, sc. Put shortly: as §1
In data set [23] the test system is Human alphaherpesvirus 1. Description: Efficacy was evaluated against Oraficial HSV-1 infection in mice with lesions administered topically at a dose 0.02 mg/kg per day. The class given is ADME, organism-based. The following applies: mouse, in vivo. The essentials:
as §2

The test system of data set [24] is Human alphaherpesvirus 1. Description: Efficacy was evaluated against Oraficial HSV-1 infection in mice with lesions administered orally at dose 0.8 mg/kg per day; Tested mice 10. The class given is ADME, organism-based. On the set-up: route oral. Particulars: mouse, in vivo, po. Put shortly:
as §3

Data set [25] has as its system Human alphaherpesvirus 1. Description: Efficacy was evaluated against Oraficial HSV-1 infection in mice with lesions administered orally at a dose 3.1 mg/kg per day; Tested mice 10. The class given is organism-based. On the set-up: route oral. The following applies: mouse, in vivo, po. The essentials: as §3
Data set [26] has as its system Human alphaherpesvirus 1. Description: Efficacy was evaluated against Oraficial HSV-1 infection in mice with lesions administered orally at a dose 12.5 mg/kg per day; Tested mice 10. The following applies: mouse, in vivo, po. In kind it is organism-based. On the set-up: route oral. Put shortly:
as §3

For data set [27], the system named is Human alphaherpesvirus 1. Description: Efficacy was evaluated against Oraficial HSV-1 infection in mice with lesions administered topically at a dose 0.25 mg/kg per day. The class given is ADME, organism-based. The following applies: mouse, in vivo. The essentials:
as §2

The test system of data set [28] is Human alphaherpesvirus 1. Description: Efficacy was evaluated against Systemic HSV-1 infection in mice at a daily dose of 12.5 mg/kg administered orally; Tested mice 9. The following applies: mouse, in vivo, po. Details: dose 12.5 mg/kg. The class given is organism-based. The essentials: as §4
Data set [29] deals with Human alphaherpesvirus 1. Description: Efficacy was evaluated against Systemic HSV-1 infection in mice at a daily dose of 0.8 mg/kg administered subcutaneously; Tested mice 10. In kind it is organism-based. On the set-up: dose 0.8 mg/kg, route subcutaneous. Particulars: mouse, in vivo, sc. Put shortly:
as §1

For the next data set, the system named is Human alphaherpesvirus 2. Description: In vitro anti viral activity tested against HSV-2(Curtis) virus on Rabbit kidney cell cultures; 1-3. The class given is functional. The following applies: Human alphaherpesvirus 2, kidney; read-out: ED50 (the source's name). The essentials:
as §5

Data set [30] has as its system Human alphaherpesvirus 1. Description: Efficacy was evaluated against Oraficial HSV-1 infection in mice with lesions administered topically at a dose 1 mg/kg per day. The class given is ADME, organism-based. Particulars: mouse, in vivo. The essentials:
as §2

Another data set concerns Human betaherpesvirus 5. Description: In vitro anti viral activity tested against HCMV(AD169) virus on MRC-5 cell monolayers; NA=Not active at 25 ug/mL. The class given is functional, organism-based. The following applies: MRC5. The essentials: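 MRC-5 monolayers were infected with HCMV AD169 for 1 h at 37 °C. Compound diluted in maintenance medium was then added and incubation continued for 7 days at 37 °C. Monolayers were stained and plaques counted. ED50 is the concentration reducing plaque number by 50%.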

The text below walks through data of ChEMBL document CHEMBL1123083, “Synthesis and antiherpetic activity of (S)-, (R)-, and (+/-)-9-[(2,3-dihydroxy-1-propoxy)methyl]guanine, linear isomers of 2'-nor-2'-deoxyguanosine” (J Med Chem, 1985).

The structures appear in SMILES notation. In brackets after ≈: the same amount, converted by molar mass. Activity calls are given as the source filed them. The rule behind the calls is not given here.

Usually Inhibition stands for the percentage by which the read-out fell short of the control. A lower Inhibition goes with little suppression.

Consider `Nc1nc(O)c2ncn(COCC(O)CO)c2n1` (single isomer, unassigned; form 2) [listing 1 of 2 here], for which the Survivors is recorded as 1 in the data set with Human alphaherpesvirus 1 [1]; 4 in the data set on Human alphaherpesvirus 1 [11]; 3 in the data set with Human alphaherpesvirus 1 [18]; 0 in the data set with Human alphaherpesvirus 1 [19]; 0 in the data set on Human alphaherpesvirus 1 [28]; 0 in the data set with Human alphaherpesvirus 1 [29]. In addition, the Mice with lesions in the data set with Human alphaherpesvirus 1 [2] was 2; in the data set with Human alphaherpesvirus 1 [6], 5; in the data set on Human alphaherpesvirus 1 [10], 9; in the data set with Human alphaherpesvirus 1 [13] it was 6; in the data set with Human alphaherpesvirus 1 [17], 1; with Human alphaherpesvirus 1 [24], 9. The Mice with lesions in the data set with Human alphaherpesvirus 1 [25] is 8; in the data set on Human alphaherpesvirus 1 [26], 5. Further, the Average lesion score came to 0.15 with Human alphaherpesvirus 1 [3]; 3.45 in the data set with Human alphaherpesvirus 1 [4]; 1.4 with Human alphaherpesvirus 1 [8]; 0.75 in the data set with Human alphaherpesvirus 1 [21]; 2.75 in the data set on Human alphaherpesvirus 1 [23]; 1.35 in the data set on Human alphaherpesvirus 1 [27]. Moreover, the Average lesion score in the data set with Human alphaherpesvirus 1 [30] came out at 0.4. Moreover, the Inhibition in the data set with Human alphaherpesvirus 1 [5] is on record as 57%; in [9] it was 10%. Also, the Average survival in the data set on Human alphaherpesvirus 1 [7] is 7.6 days; in the data set on Human alphaherpesvirus 1 [12], 6.9 days; in the data set on Human alphaherpesvirus 1 [14] it was 12.9 days; in the data set with Human alphaherpesvirus 1 [16] it was 10.7 days; in the data set on Human alphaherpesvirus 1 [20], 8.1 days; with Human alphaherpesvirus 1 [22], 6.7 days. Also, the results for the EC50 in the data set on Human alphaherpesvirus 1 [15] and in the data set on Human alphaherpesvirus 2 were 0.5 µg/mL (≈ 1.96 µM) and 1 µg/mL (≈ 3.92 µM), respectively.
In the case of `Nc1nc(O)c2ncn(COCC(O)CO)c2n1` (single isomer, unassigned; form 2) [listing 2 of 2 here], the ED50 entry in the data set with Human betaherpesvirus 5 is “inactive”.
